These results are taken from ChEMBL document CHEMBL1137506, “Novel orally active, dibenzazepinone-based gamma-secretase inhibitors” (Bioorg Med Chem Lett, 2007).

pIC50: −log10 of the molar value.

Data set [1] deals with Gamma-secretase. As to the kind of experiment: Inhibition of human gamma secretase in HEK293 cells by reporter gene assay. Type of data set: cell-based. A digest of the protocol: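 Cellular reporter assay in HEK293 cells. The γ-secretase substrate is a Notch 1 construct fused to a Gal4/VP16 transcription factor, which drives a firefly luciferase reporter gene. IC50 is taken from inhibition of the luciferase signal.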
For orientation: In a reporter assay the amount or activity of a reporter protein is the signal.

Data set [2] has as its target Gamma-secretase. As to the kind of experiment: Inhibition of human gamma secretase assessed as amyloid-beta40 peptide production […] by ELISA. The format is cell-based. As to conditions: hek293. The procedure, abridged: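 Cell-free assay. Membrane fractions from HEK293 cells carrying γ-secretase activity are incubated with a recombinant APP C-terminal fragment as substrate. The Aβ40 peptide produced is quantified by ELISA, and IC50 is derived from it.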

Another data set relates to Mus musculus. As to the kind of experiment: Increase of CTF-APP ratio in po dosed transgenic mouse AD model after 2 days. The format is functional.
A short description of data set [3]: Maximal achievable bioavailability in rat liver microsomes. Type of data set: ADME, Microsome. Particulars: read-out: Max Achievable Bioavailability. On the technique in general: Microsomes from liver hold many membrane-bound enzymes, among them those of drug oxidation.
The nature of data set [4]: Maximal achievable bioavailability in human liver microsomes. As to conditions: read-out: Max Achievable Bioavailability. The format is ADME, Microsome. The procedure, abridged: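 Maximal achievable bioavailability is estimated from compound incubations with liver microsomes of the stated species.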
Data set [5] can be described thus: Oral bioavailability in mouse at 7.8 mg/kg, po. The format is ADME, organism-based. Particulars: in vivo. The procedure, abridged:
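Oral bioavailability (F) in mice after a 7.8 mg/kg oral dose.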

The nature of data set [6]: Clearance in mouse. Type of data set: ADME, organism-based. As to conditions: in vivo.
A short description of data set [7]: Solubility of compound. The format is physicochemical.
A short description of data set [8]: Ratio of drug level in brain to plasma in mouse. Type of data set: ADME.

In turn, `CC(OC(=O)NCC(F)(F)C(F)(F)F)C(=O)N[C@@H]1C(=O)N(C)c2ccccc2-c2ccccc21` (some centres undefined) gave a pIC50 against Gamma-secretase [1] of 8.70.
As to `C[C@H](OC(=O)Nc1ccccc1)C(=O)NC1C(=O)N(C)c2ccccc2-c2ccccc21` (some centres undefined), the pIC50 against Gamma-secretase [1] was 5.82; at Gamma-secretase [2], 5.57.
Take `CC(C(N)=O)C(=O)NC1C(=O)N(C)c2ccccc2-c2ccccc21` (centres undefined): the results for the pIC50 at Gamma-secretase [1] and at Gamma-secretase [2] were less than 4.60 and 5.28, respectively.
On to `CC(C(=O)NC(C)c1ccccc1)C(=O)NC1C(=O)N(C)c2ccccc2-c2ccccc21` (centres undefined), for which the pIC50 against Gamma-secretase [1] was 5.20; at Gamma-secretase [2], 5.24.
On to `C[C@H](NC(=O)[C@@H](O)c1cc(F)cc(F)c1)C(=O)N[C@@H]1C(=O)N(C)c2ccccc2-c2ccccc21`, for which, in the data set with Mus musculus, the MED was 20 mg/kg.
`CC(C(=O)NCc1cc(F)cc(F)c1)C(=O)NC1C(=O)N(C)c2ccccc2-c2ccccc21` (centres undefined): the pIC50 against Gamma-secretase [1] is 8.00; on Gamma-secretase [2], 7.66. Moreover, the Fh in [3] came to 9%; in data set [4], 10%.
Regarding `CC(C(=O)NC1CCc2ccccc21)C(=O)NC1C(=O)N(C)c2ccccc2-c2ccccc21` (centres undefined), the pIC50 against Gamma-secretase [1] was 4.85; on Gamma-secretase [2], 4.92.
With `CC(C(=O)NCc1ccccc1)C(=O)NC1C(=O)N(C)c2ccccc2-c2ccccc21` (centres undefined), the pIC50 against Gamma-secretase [1] was 7.12; at Gamma-secretase [2] it was 7.82.
As to `CCOCCNC(=O)C(C)C(=O)NC1C(=O)N(C)c2ccccc2-c2ccccc21` (centres undefined), the results for the pIC50 at Gamma-secretase [1] and at Gamma-secretase [2] were 5.48 and 5.52, respectively.
Turning to `CC(C(=O)NCC(F)(F)C(F)(F)F)C(=O)N[C@@H]1C(=O)N(C)c2ccccc2-c2ccccc21` (mixture of isomers), the MED in the data set with Mus musculus turned out to be 3 mg/kg. The pIC50 against Gamma-secretase [1] is 8.77; on Gamma-secretase [2] it was 8.52. This compound also showed a bioavailability in data set [5] of 21%. Also, the clearance in data set [6] is 53 mL/min/kg. This compound registered a Solubility in data set [7] of 28 mg/mL. For the same compound, the Fh in data set [3] came to 38%; in data set [4] it was 55%. The Kp in data set [8] amounted to 0.5.
Turning to `C[C@H](C(=O)NCc1cc(F)cc(F)c1)C(=O)N[C@@H]1C(=O)N(C)c2ccccc2-c2ccccc21`, the pIC50 against Gamma-secretase [1] is 8.15; at Gamma-secretase [2], 8.06.
For the compound `C[C@@H](C(=O)NCc1cc(F)cc(F)c1)C(=O)N[C@@H]1C(=O)N(C)c2ccccc2-c2ccccc21`, the pIC50 against Gamma-secretase [1] is 8.80; at Gamma-secretase [2] it was 8.70.
Regarding `CC(C(=O)NCC1CC1)C(=O)NC1C(=O)N(C)c2ccccc2-c2ccccc21` (centres undefined), the pIC50 was 6.68 at Gamma-secretase [1] and 7.05 at Gamma-secretase [2]. The Fh in data set [3] turned out to be 12%; in data set [4], 18%.
Consider `CC(C(=O)NCc1cc(F)cc(F)c1)C(=O)N[C@@H]1C(=O)N(C)c2ccccc2-c2ccccc21` (mixture of isomers), for which the pIC50 at Gamma-secretase [1] was 8.06; at Gamma-secretase [2], 8.51.
With `CC(C(=O)NC(CO)c1ccccc1)C(=O)NC1C(=O)N(C)c2ccccc2-c2ccccc21` (centres undefined), the pIC50 at Gamma-secretase [1] was less than 4.60; on Gamma-secretase [2] it was 4.66.
As to `CC(C(=O)NC1C(=O)N(C)c2ccccc2-c2ccccc21)C(=O)NC(C)(C)c1ccccc1` (centres undefined), the pIC50 against Gamma-secretase [1] and on Gamma-secretase [2] was less than 4.70 in each case. In addition, the Fh stood at 9% in data set [3] and 14% in data set [4].
As to `CC(C(=O)NCCC(F)(F)F)C(=O)NC1C(=O)N(C)c2ccccc2-c2ccccc21` (centres undefined), the figures for the pIC50 against Gamma-secretase [1] and on Gamma-secretase [2] were 7.62 and 7.43, respectively.
Take `CC(C(=O)NCc1cc(F)cc(F)c1)C(=O)N[C@H]1C(=O)N(C)c2ccccc2-c2ccccc21` (mixture of isomers): the pIC50 against Gamma-secretase [1] was 6.24; on Gamma-secretase [2] it was 6.21.
As for `CC(C(=O)NCC(F)(F)F)C(=O)NC1C(=O)N(C)c2ccccc2-c2ccccc21` (centres undefined), the pIC50 at Gamma-secretase [1] is 7.38; at Gamma-secretase [2], 7.70. For the same compound, the values for the Fh in data set [3] and in data set [4] were 37% and 55%, respectively.
Take `C[C@H](OC(=O)NCC(F)(F)C(F)(F)F)C(=O)N[C@@H]1C(=O)N(C)c2ccccc2-c2ccccc21`: the MED with Mus musculus was 3 mg/kg. In addition, the pIC50 was 8.77 against Gamma-secretase [1] and 8.07 at Gamma-secretase [2]. In addition, the bioavailability in data set [5] stood at 23%. In [6], the clearance was 32 mL/min/kg. The Fh in data set [3] was 70%; in [4] it was 72%. Moreover, in data set [8], the Kp was determined as 0.5.

What is called pIC50 is −log10 of the IC50, conventionally taken in molar units. In general, bioavailability refers to the share of a dose that reaches the circulation, judged against a reference dose that is usually intravenous. Lower therefore signals little systemic uptake. What is called clearance is the volume of plasma or blood freed of the substance per unit of time. A higher clearance goes with a high capacity for elimination. What is called Solubility is how much of the substance goes into solution per volume. A higher Solubility goes with much dissolved substance. A word on the Kp: it is tissue or fluid exposure divided by exposure in the circulation.
